Results: ChEMBL document CHEMBL1122835, “Synthesis and pharmacology of the potent angiotensin-converting enzyme inhibitor N-[1(S)-(ethoxycarbonyl)-3-phenylpropyl]-(S)-alanyl-(S)-pyroglutamic acid” (J Med Chem, 1985)
Blank lines part the entries; values can stand above or below the compound they belong to.

Assays:
[1] = Half life was determined; format: ADME; settings: rat
In short: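 Rats anesthetized with pentobarbital/barbital received a single iv dose, 0.2 or 0.08 mg/kg. AI 0.3 μg/kg iv given at 5 min, then every 10 min for 210 min. Half-life = time for the AI pressor response to fall to 50% of its peak inhibition.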

Rattus norvegicus [2] = test: Percent change was determined in bradykinin depressor response in anesthetized normotensive rat, administered intravenously at dose 0.0033 mg/kg; format: functional; settings: route intravenous
In short: (§1)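 Anesthetized (pentobarbital/barbital ip) male Charles River CD rats, 380–500 g, kept at 37 °C. Femoral artery blood pressure recorded. Control depressor response to bradykinin 1 μg/kg iv, then cumulative iv drug in 0.9% saline (1 mL/kg), 0.0033–0.27 mg/kg. Bk challenge 5 min after each dose. ED50 = dose giving a 50% change from control, by linear regression; N = 8.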

Rattus norvegicus [3] = test: Percent change was determined in bradykinin depressor response in anesthetized normotensive rat, administered intravenously at dose 0.010 mg/kg; format: functional; settings: dose 0.01 mg/kg; route intravenous
In short: (§2)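 Male Charles River CD rats (380–500 g), pentobarbital Na 15 mg/kg plus barbital 220 mg/kg ip, tracheotomized, femoral artery/vein cannulated, kept at 37 °C. Control bradykinin 1 μg/kg iv depressor response, separate from angiotensin tests; drug iv in 0.9% saline (1 mL/kg, free base) 10 min later, Bk 5 min after each cumulative dose (0.0033–0.27 mg/kg). Maximum fall in arterial pressure versus control response; N = 8.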

Rattus norvegicus [4] = test: Percent change was determined in bradykinin depressor response in anesthetized normotensive rat, administered intravenously at dose 0.030 mg/kg; format: functional; settings: dose 0.03 mg/kg; route intravenous; in short: as §2
Rattus norvegicus [5] = test: Percent change was determined in bradykinin depressor response n anesthetized normotensive rat, administered intravenously at dose 0.090 mg/kg; format: functional; settings: dose 0.09 mg/kg; route intravenous; in short: as §2
Rattus norvegicus [6] = test: Percent decrease in angiotensin I pressor response was measured in rat, administered intravenously at dose 0.010 mg/kg; format: functional; settings: dose 0.01 mg/kg; route intravenous
In short: (§3)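 Anesthetized (pentobarbital Na 15 mg/kg + barbital 220 mg/kg ip), tracheotomized male Charles River CD rats, 380–500 g, femoral cannulas, heated board at 37 °C. Control pressor responses to angiotensin I 0.3 μg/kg then angiotensin II 0.1 μg/kg iv; drug iv in 0.9% saline (free base), AI and AII repeated at 5-min intervals, cumulative 0.01–0.81 mg/kg. Peak arterial pressure rise versus control.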

Rattus norvegicus [7] = test: Percent decrease in angiotensin I pressor response was measured in rat, administered intravenously at dose 0.030 mg/kg; format: functional; settings: dose 0.03 mg/kg; route intravenous; in short: as §3
Rattus norvegicus [8] = test: Percent decrease in angiotensin I pressor response was measured in rat, administered intravenously at dose 0.090 mg/kg; format: functional; settings: dose 0.09 mg/kg; route intravenous; in short: as §3
Rattus norvegicus [9] = test: Percent decrease in angiotensin I pressor response was measured in rat, administered intravenously at dose 0.27 mg/kg; format: functional; settings: route intravenous; in short: as §3
Rattus norvegicus [10] = test: Percent decrease in angiotensin I pressor response was measured in rat, administered intravenously at dose 0.81 mg/kg; format: functional; settings: route intravenous; in short: as §3
Rattus norvegicus [11] = test: Hypotensive activity was determined in low-sodium treated rat, dose 10 mg/kg administered orally at 2 hr; format: functional; settings: route oral
In short: (§4)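 Male CD rats, 11 weeks old, kept on a sodium-deficient diet for 3 weeks and fasted overnight, were dosed orally with aqueous solutions (5 mL/kg), water as control. Systolic pressure measured by tail cuff at the stated post-dose time. ANOVA with Duncan's test.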

Rattus norvegicus [12] = test: Hypotensive activity was determined in low-sodium treated rat, dose 10 mg/kg administered orally at 5 hr; format: functional; settings: route oral; in short: as §4
Rattus norvegicus [13] = test: Hypotensive activity was determined in low-sodium treated rat, dose 3 mg/kg administered orally at 2 hr; format: functional; settings: route oral; in short: as §4
Rattus norvegicus [14] = test: Hypotensive activity was determined in low-sodium treated rat, dose 30 mg/kg administered orally at 2 hr; format: functional; settings: route oral; in short: as §4
Rattus norvegicus [15] = test: Hypotensive activity was determined in low-sodium treated rat, dose 30 mg/kg administered orally at 5 hr; format: functional; settings: route oral; in short: as §4
Rattus norvegicus [16] = test: Hypotensive activity was determined in low-sodium treated rat, dose 3 mg/kg administered orally at 5 hr; format: functional; settings: route oral; in short: as §4
Rattus norvegicus [17] = test: Decrease in systolic blood pressure of Spontaneous Hypertensive Rats (SHR) pretreated with hydrochlorothiazide upon oral administration at 3 mm/kg; format: functional, Artery
In short: (§5)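 Male SHR, 13 weeks old, given HCTZ 25 mg/kg po in 0.25% methylcellulose daily for 3 days. Drug given orally in water (5 mL/kg) 1 h after the third dose. Tail-cuff systolic pressure and pulse-count heart rate taken 1.5 h later after 20 min warming at 38 °C. ANOVA with Duncan's test; ED30 by linear regression.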

Rattus norvegicus [18] = test: Decrease in systolic blood pressure of Spontaneous Hypertensive Rats (SHR) pretreated with hydrochlorothiazide upon oral administration at 10 mm/kg; format: functional, Artery; in short: as §5
Rattus norvegicus [19] = test: Decrease in systolic blood pressure of Spontaneous Hypertensive Rats (SHR) pretreated with hydrochlorothiazide upon oral administration at 30 mm/kg; format: functional, Artery; in short: as §5
Rattus norvegicus [20] = species: Rattus norvegicus; test: Dose required to reduce systolic blood pressure by 30 mmHg; format: functional; settings: Artery; in short: as §5
Rattus norvegicus [21] = species: Rattus norvegicus; test: Effective dose was determined to increase the vasoResponse in rat; format: functional; in short: as §1
Rattus norvegicus [22] = test: Effective dose to produce AcE inhibition in rat, administered intravenously; format: functional; settings: iv
In short: (§6)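 Male Charles River CD rats, 380–500 g, anesthetized with pentobarbital Na 15 mg/kg plus barbital 220 mg/kg ip, held at 37 °C. Femoral artery pressure recorded. AI 0.3 μg/kg and AII 0.1 μg/kg given iv as challenges. Cumulative iv drug in saline, 0.01–0.81 mg/kg, each dose followed by AI/AII challenges at 5-min intervals. ED50 = 50% change from control response, by linear regression.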

Rattus norvegicus [23] = test: Change in heart rate was determined at a dose 30 mg/kg; format: functional; in short: as §5
Rattus norvegicus [24] = test: Change in heart rate was determined at a dose 3 mg/kg; format: functional; in short: as §5
Rattus norvegicus [25] = test: Effect on vasopressor response caused by angiotensin I (AI) in anesthetized normotensive rat, administered intravenously at dose 0.010 mg/kg; format: functional; settings: dose 0.01 mg/kg; route intravenous; in short: as §6
Rattus norvegicus [26] = test: Effect on vasopressor response caused by angiotensin I (AI) in anesthetized normotensive rat, administered intravenously at dose 0.030 mg/kg; format: functional; settings: dose 0.03 mg/kg; route intravenous; in short: as §6
Rattus norvegicus [27] = test: Effect on vasopressor response caused by angiotensin I (AI) in anesthetized normotensive rat, administered intravenously at dose 0.090 mg/kg; format: functional; settings: dose 0.09 mg/kg; route intravenous; in short: as §6
Rattus norvegicus [28] = test: Effect on vasopressor response caused by angiotensin I (AI) in anesthetized normotensive rat, administered intravenously at dose 0.27 mg/kg; format: functional; settings: route intravenous; in short: as §6
Rattus norvegicus [29] = test: Effect on vasopressor response caused by angiotensin I (AI) in anesthetized normotensive rat, administered intravenously at dose 0.81 mg/kg; format: functional; settings: route intravenous; in short: as §6
Rattus norvegicus [30] = test: Activity against the bradykinin Response in anesthetized normotensive rat, administered intravenously at dose 0.0033 mg/kg; format: functional; settings: route intravenous; in short: as §1
Rattus norvegicus [31] = test: Activity against the bradykinin Response in anesthetized normotensive rat, administered intravenously at dose 0.010 mg/kg; format: functional; settings: dose 0.01 mg/kg; route intravenous; in short: as §1
Rattus norvegicus [32] = test: Activity against the bradykinin Response in anesthetized normotensive rat, administered intravenously at dose 0.030 mg/kg; format: functional; settings: dose 0.03 mg/kg; route intravenous; in short: as §1
Rattus norvegicus [33] = test: Activity against the bradykinin Response in anesthetized normotensive rat, administered intravenously at dose 0.090 mg/kg; format: functional; settings: dose 0.09 mg/kg; route intravenous; in short: as §1
Rattus norvegicus [34] = test: Change in heart rate was determined at a dose 10 mg/kg; format: functional; in short: as §5
[35] = target: T1, Angiotensin-converting enzyme (Rattus norvegicus) (UniProt P47820); test: Inhibitory activity was determined against Angiotensin I converting enzyme; format: functional
T1 sequence (whole entry): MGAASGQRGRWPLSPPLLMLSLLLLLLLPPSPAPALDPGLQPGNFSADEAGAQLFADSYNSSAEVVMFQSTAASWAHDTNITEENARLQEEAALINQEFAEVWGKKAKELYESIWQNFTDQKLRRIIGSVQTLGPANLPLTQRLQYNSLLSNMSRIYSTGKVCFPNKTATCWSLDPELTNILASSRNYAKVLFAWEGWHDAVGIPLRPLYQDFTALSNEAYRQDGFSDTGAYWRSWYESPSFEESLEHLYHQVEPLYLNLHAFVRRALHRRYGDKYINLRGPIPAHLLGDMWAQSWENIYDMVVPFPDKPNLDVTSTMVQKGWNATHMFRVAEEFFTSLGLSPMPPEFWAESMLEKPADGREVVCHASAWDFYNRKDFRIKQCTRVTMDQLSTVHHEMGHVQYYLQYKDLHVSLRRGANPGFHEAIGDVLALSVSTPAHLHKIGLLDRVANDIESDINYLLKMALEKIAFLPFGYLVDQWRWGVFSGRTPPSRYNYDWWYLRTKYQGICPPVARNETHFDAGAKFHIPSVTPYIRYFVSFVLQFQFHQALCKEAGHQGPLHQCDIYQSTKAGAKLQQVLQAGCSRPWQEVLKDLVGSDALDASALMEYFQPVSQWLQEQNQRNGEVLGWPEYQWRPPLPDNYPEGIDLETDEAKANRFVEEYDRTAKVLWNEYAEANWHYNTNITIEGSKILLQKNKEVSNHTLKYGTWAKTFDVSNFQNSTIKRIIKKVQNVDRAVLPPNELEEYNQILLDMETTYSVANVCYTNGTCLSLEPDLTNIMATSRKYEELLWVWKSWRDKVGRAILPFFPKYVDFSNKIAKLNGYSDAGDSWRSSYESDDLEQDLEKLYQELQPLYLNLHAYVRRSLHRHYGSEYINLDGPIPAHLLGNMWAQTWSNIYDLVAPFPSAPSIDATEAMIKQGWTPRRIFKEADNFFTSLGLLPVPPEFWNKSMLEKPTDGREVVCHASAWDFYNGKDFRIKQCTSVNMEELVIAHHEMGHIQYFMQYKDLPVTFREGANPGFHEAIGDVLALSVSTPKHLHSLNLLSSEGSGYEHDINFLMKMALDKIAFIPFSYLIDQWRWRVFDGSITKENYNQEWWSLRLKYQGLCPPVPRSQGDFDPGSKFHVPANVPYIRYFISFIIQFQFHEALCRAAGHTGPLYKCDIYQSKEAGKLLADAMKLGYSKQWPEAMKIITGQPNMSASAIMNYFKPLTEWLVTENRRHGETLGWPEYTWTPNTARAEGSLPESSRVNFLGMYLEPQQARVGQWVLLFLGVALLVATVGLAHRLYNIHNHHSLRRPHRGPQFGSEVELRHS

- half-life [1]: 2.5 h
SMILES: CCOC(=O)[C@H](CCc1ccccc1)N[C@@H](C)C(=O)N1CCC[C@H]1C(=O)O [ENALAPRIL]
- Change (Rattus norvegicus [2]): -7%
- Change (Rattus norvegicus [3]): 55%
- Change (Rattus norvegicus [4]): 110%
- Change (Rattus norvegicus [5]): 107%
- Decrease (Rattus norvegicus [6]): 14%
- Decrease (Rattus norvegicus [7]): 37%
- Decrease (Rattus norvegicus [8]): 60%
- Decrease (Rattus norvegicus [9]): 81%
- Decrease (Rattus norvegicus [10]): 84%
- Activity (Rattus norvegicus [11]): 138 mmHg
- Activity (Rattus norvegicus [12]): 123 mmHg
- Activity (Rattus norvegicus [13]): 148 mmHg
- Activity (Rattus norvegicus [14]): 134 mmHg
- Activity (Rattus norvegicus [15]): 128 mmHg
- Activity (Rattus norvegicus [16]): 128 mmHg
- Blood pressure (Rattus norvegicus [17]): 199 mmHg
- Blood pressure (Rattus norvegicus [18]): 169 mmHg
- Blood pressure (Rattus norvegicus [19]): 163 mmHg
- ED30 (Rattus norvegicus [20]): 1.5 mg/kg
- ED50 (Rattus norvegicus [21]): 0.0097 mg/kg
- ED50 (Rattus norvegicus [22]): 0.066 mg/kg
- Heart rate (Rattus norvegicus [23]): 386 beats min-1
- Heart rate (Rattus norvegicus [24]): 378 beats min-1
- Response (Rattus norvegicus [25]): 37 mmHg
- Response (Rattus norvegicus [26]): 27 mmHg
- Response (Rattus norvegicus [27]): 17 mmHg
- Response (Rattus norvegicus [28]): 8 mmHg
- Response (Rattus norvegicus [29]): 7 mmHg
- Response (Rattus norvegicus [30]): -27 mmHg
- Response (Rattus norvegicus [31]): -45 mmHg
- Response (Rattus norvegicus [32]): -61 mmHg
- Response (Rattus norvegicus [33]): -60 mmHg
- Heart rate (Rattus norvegicus [34]): 380 beats min-1

- ED50 [35]: 4 mg/kg
SMILES: CCOC(=O)[C@H](CCc1ccccc1)N[C@H](C)C(=O)N1C(=O)CC[C@H]1C(=O)O
